Measured values reported in ChEMBL document CHEMBL3779860, “A Designed Tryptophan- and Lysine/Arginine-Rich Antimicrobial Peptide with Therapeutic Potential for Clinical Antibiotic-Resistant Candida albicans Vaginitis” (J Med Chem, 2016).
Values after ≈ are worked out from the molar mass of the structure shown. Active and inactive are the calls of the source. No cut-off for these calls is given here.

Columns and labels:
[1] = Induction of hemolysis in human RBC at 320 ug/mL after 30 mins; type: cell-based, Erythrocyte; conditions: red blood cells, read-out: Activity
Method in brief: (§1)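 Serial dilutions were incubated with human erythrocytes for 30 min at 37°C. Supernatant absorbance was read at 540 nm after centrifugation. Hemolysis is expressed as % of the 1% Triton X-100 lysis value, pooled from three independent experiments. The highest concentration tested was 320 µg/mL.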

[2] = Hemolytic activity in human RBC after 30 mins; type: ADME, cell-based, Erythrocyte; conditions: for HC10: erythrocyte, 0.5 h; for HC50 at 0.5 h: red blood cells; method in brief: as §1
[3] = system: Bacillus subtilis; assay: Antimicrobial activity against Bacillus subtilis assessed as inhibition of […] growth after 16 hrs by broth dilution method; type: functional
Method in brief: (§2)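 Broth dilution in LB broth; 100 µL of 2 × 10^5 CFU/mL bacterial suspension plus 10 µL sample (stock series in 0.9% NaCl) in 90 µL broth, 37°C for 16 h. Growth read as A600; MIC is the lowest concentration completely inhibiting growth. Mean of three independent experiments run in duplicate.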

[4] = system: Staphylococcus aureus; assay: Antimicrobial activity against Staphylococcus aureus ATCC 2592 assessed as inhibition of […] growth after 16 hrs by broth dilution method; type: functional; conditions: ATCC 2592, 16 h; method in brief: as §2
[5] = system: Escherichia coli; assay: Antimicrobial activity against Escherichia coli ATCC 25922 assessed as inhibition of […] growth after 16 hrs by broth dilution method; type: functional; conditions: ATCC 25922, 16 h; method in brief: as §2
[6] = system: Candida albicans; assay: Antimicrobial activity against Candida albicans ATCC 2002 assessed as inhibition of yeast growth after 16 hrs by broth dilution method; type: functional; conditions: ATCC 2002, 16 h
Method in brief: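 Broth microdilution in Sabouraud liquid medium. Samples are stocks in 0.9% NaCl, 10 µL added to 90 µL broth plus 100 µL of 2 × 10^5 CFU/mL yeast suspension. Incubated 16 h at 28°C, growth read by A600. MIC is the lowest concentration completely inhibiting growth; mean of three independent experiments.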

[7] = system: Candida albicans; assay: Antimicrobial activity against antibiotic resistant Candida albicans clinical isolate 08030809 in mouse vaginitis model assessed as colony count in lavage liquid of vagina at 10 mg/ml administered as intravaginal instillation measured on day 16; type: functional
[8] = system: Candida albicans; assay: Antimicrobial activity against antibiotic resistant Candida albicans clinical isolate 08030809 assessed as clone count at 10 mg/ml after 10 mins by colony counting assay (reference value: 102 +/- 11 CFU); type: functional
[9] = system: Mus musculus; assay: Antiinflammatory activity in antibiotic resistant Candida albicans clinical isolate 08030809 induced mouse vaginitis model assessed as reduction in IL-10 secretion in vaginal tissue at 10 mg/ml administered as intravaginal instillation measured on day 10 by ELISA; type: functional, organism-based; conditions: Vagina
Method in brief: (§3)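 Same estradiol-primed mouse model, infected intravaginally with C. albicans 08030809 and treated by intravaginal instillation (20 µL/mouse). Vaginal canals excised on day 10 of treatment and homogenised in 0.9% NaCl. Supernatant taken after 2,000 g for 15 min. TNF-α, IL-6, IL-1β and IL-10 measured by ELISA. Mean ± SE of three independent experiments; unpaired t-test versus vehicle.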

[10] = system: Candida albicans; assay: Antimicrobial activity against antibiotic resistant Candida albicans clinical isolate 08030809 assessed as clone count at 10 mg/ml after 24 hrs by colony counting assay (Rvb > 10^5 CFU); type: functional
[11] = system: Mus musculus; assay: (§4) Antiinflammatory activity in antibiotic resistant Candida albicans clinical isolate 08030809 induced mouse vaginitis model assessed as microabscess number in vaginal tissue at 200 ug administered as intravaginal instillation measured after 16 days by hematoxylin-eosin staining based microscopic method (reference value: 61); type: functional, Vagina
Method in brief: (§5)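 Mice given weekly subcutaneous estradiol valerate (0.5 mg in 0.1 mL vegetable oil) 72 h before infection. Infected intravaginally with 20 µL of 10^7 CFU/mL C. albicans 08030809. Intravaginal instillation of 20 µL daily for 16 days. Vaginal canals excised after lavage, formalin-fixed, paraffin-embedded, HE-stained. Microabscesses counted per high-power field over 6 fields per section, three independent experiments.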

[12] = system: Candida albicans; assay: Antimicrobial activity against antibiotic resistant Candida albicans clinical isolate 08030809 assessed as clone count at 10 mg/ml after 12 hrs by colony counting assay (reference value: 54153 +/- 8769 CFU); type: functional
[13] = system: Candida albicans; assay: Effect on cell membrane integrity in antibiotic resistant Candida albicans clinical isolate 08030809 at 20 ug/ml measured every 2 mins upto 20 mins by SYTOX green nucleic acid staining-based fluorescence assay; type: functional, organism-based
Method in brief: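 Exponential-phase C. albicans 08030809 was washed and resuspended at 10^6 CFU/mL in 10 mM PBS pH 7.4. Cells were loaded with 0.1 µM (final) SYTOX Green for 15 min at 37°C with shaking, then test samples were added. Fluorescence (ex 488/em 530 nm) was recorded every 2 min as RFU. Mean ± SE of five independent experiments.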

[14] = system: Mus musculus; assay: as §4, with “on day 6” for “after 16 days”; type: functional, Vagina; method in brief: as §5
[15] = system: Mus musculus; assay: Antiinflammatory activity in antibiotic resistant Candida albicans clinical isolate 08030809 induced mouse vaginitis model assessed as reduction in IL-6 secretion in vaginal tissue at 10 mg/ml administered as intravaginal instillation measured on day 10 by ELISA; type: functional, organism-based; conditions: Vagina; method in brief: as §3
[16] = system: Candida albicans; assay: Antimicrobial activity against antibiotic resistant Candida albicans clinical isolate 08030809 assessed as clone count at 10 mg/ml after 1 min by colony counting assay (reference value: 62 +/- 7 CFU); type: functional
[17] = system: Mus musculus; assay: Antiinflammatory activity in antibiotic resistant Candida albicans clinical isolate 08030809 induced mouse vaginitis model assessed as reduction in TNF-alpha secretion in vaginal tissue at 10 mg/ml administered as intravaginal instillation measured on day 10 by ELISA; type: functional, organism-based; conditions: Vagina; method in brief: as §3
[18] = system: Candida albicans; assay: Antimicrobial activity against antibiotic resistant Candida albicans clinical isolate 08030809 assessed as clone count at 10 mg/ml after 30 mins by colony counting assay (reference value: 156 +/- 16 CFU); type: functional
[19] = system: Mus musculus; assay: Antiinflammatory activity in antibiotic resistant Candida albicans clinical isolate 08030809 induced mouse vaginitis model assessed as reduction in IL-1beta secretion in vaginal tissue at 10 mg/ml administered as intravaginal instillation measured on day 10 by ELISA; type: functional, organism-based; conditions: Vagina; method in brief: as §3
[20] = system: Candida albicans; assay: Antimicrobial activity against antibiotic resistant Candida albicans clinical isolate 08030809 assessed as clone count at 10 mg/ml after 3 hrs by colony counting assay (reference value: 3687 +/- 543 CFU); type: functional
[21] = system: Candida albicans; assay: Antimicrobial activity against antibiotic resistant Candida albicans clinical isolate 08030809 assessed as clone count at 10 mg/ml after 1 hr by colony counting assay (reference value: 228 +/- 23 CFU); type: functional
[22] = system: Candida albicans; assay: Antimicrobial activity against antibiotic resistant Candida albicans clinical isolate 08030809 in mouse vaginitis model assessed as decrease in colony count in lavage liquid of vagina at 10 mg/ml administered as intravaginal instillation measured on day 16; type: functional; conditions: isolate 08030809, Vagina, topical, 384 h
[23] = system: Candida albicans; assay: Antimicrobial activity against antibiotic resistant Candida albicans clinical isolate 08030809 assessed as clone count at 10 mg/ml after 6 hrs by colony counting assay (reference value: 14536 +/- 2467 CFU); type: functional

Compound	hemolysis at 0.5 h, 320 ug/mL [1]	HC10 [2]	HC50 at 0.5 h [2]	MIC [3]	MIC [4]	MIC [5]	MIC [6]	further results
H-VKWRWKKWRWKWKWKV-NH2 [listing 1 of 2 here]	17.6%	178.3 µg/mL	> 320 µg/mL					
CC1(C)S[C@@H]2[C@H](NC(=O)[C@H](N)c3ccccc3)C(=O)N2[C@H]1C(=O)O [AMPICILLIN]				0.02 µg/mL (≈ 0.0572 µM)	0.15 µg/mL (≈ 0.429 µM)	18.7 µg/mL (≈ 53.5 µM)		
H-VKWRWKWKWRWKWKWKV-NH2	30.8%	62.8 µg/mL	> 320 µg/mL	> 100 µg/mL	> 100 µg/mL	> 100 µg/mL	> 100 µg/mL	
Clc1ccccc1C(c1ccccc1)(c1ccccc1)n1ccnc1 [CLOTRIMAZOLE]								Activity [7]: 1.2 ×10⁴ CFU/ml; Activity [8]: 64 CFU; Activity [9]: inactive; Activity [10]: 57425 CFU; Activity [11]: 10; Activity [12]: 15789 CFU; Activity [13]: inactive; Activity [14]: 18; Activity [15]: inactive; Activity [16]: 42 CFU; Activity [17]: inactive; Activity [18]: 106 CFU; Activity [19]: inactive; Activity [20]: 533 CFU; Activity [21]: 178 CFU; inhibition in vivo at 10000 µg/mL [22]: 38%; Activity [23]: 2674 CFU
H-VKRFKKFFRKFKKSV-NH2 [listing 1 of 2 here]				> 100 µg/mL	> 100 µg/mL	37.5 µg/mL	9.38 µg/mL	
H-VKRWKKWWRKLKKSV-NH2	8.7%	> 320 µg/mL	> 320 µg/mL	> 100 µg/mL	> 100 µg/mL	18.8 µg/mL	9.38 µg/mL	
OC(Cn1cncn1)(Cn1cncn1)c1ccc(F)cc1F [FLUCONAZOLE]							18.7 µg/mL (≈ 61.1 µM)	
H-VKRWKKFWRKWKKWW-NH2 [listing 1 of 2 here]	27.6%	51.7 µg/mL	> 320 µg/mL					
H-VKWRWKKWRWKWKWKV-NH2 [listing 2 of 2 here]				> 100 µg/mL	> 100 µg/mL	> 100 µg/mL	> 100 µg/mL	
H-VKRFKKFFRKLKKSV-NH2	9.7%	> 320 µg/mL	> 320 µg/mL	75 µg/mL	> 100 µg/mL	18.8 µg/mL	18.8 µg/mL	
H-VKRWKKFWRKWKKWW-NH2 [listing 2 of 2 here]				4.69 µg/mL	4.69 µg/mL	18.8 µg/mL	2.34 µg/mL	
H-KFFRKLKKSVKKRAKEFFKKPRVIGVSIPF-OH	7.4%	> 320 µg/mL	> 320 µg/mL	9.38 µg/mL	> 100 µg/mL	2.34 µg/mL	4.7 µg/mL	
H-VKRFKKFFRKFKKSV-NH2 [listing 2 of 2 here]	7.5%	> 320 µg/mL	> 320 µg/mL					
